Results taken from ChEMBL document CHEMBL1154855 (Eur J Med Chem, 2010).
pEC50, pIC50: −log10 of the molar value.

Experiments:
[1] = system: Klebsiella pneumoniae; experiment: Antibacterial activity against Klebsiella pneumoniae after 24 hrs by broth microdilution method; type: functional; conditions: Klebsiella pneumoniae, 24 h; read-out: MIC
Procedure, shortened: (§1)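 Clinical isolates. Each dilution received 100 μl of 0.5 McFarland fresh culture. Solvent (DMSO), growth and standard controls were included. Tubes were incubated at 37 °C for 24 h. MIC is the highest dilution showing no turbidity. Tests were run in triplicate, with at least two repetitions.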

[2] = system: Streptococcus viridans; experiment: Antibacterial activity against Streptococcus viridans after 24 hrs by broth microdilution method; type: functional; conditions: Streptococcus viridans, 24 h; read-out: MIC; procedure, shortened: as §1
[3] = system: Escherichia coli; experiment: Antibacterial activity against Escherichia coli after 24 hrs by broth microdilution method; type: functional; conditions: Escherichia coli, 24 h; read-out: MIC; procedure, shortened: as §1
[4] = system: Proteus mirabilis; experiment: Antibacterial activity against Proteus mirabilis after 24 hrs by broth microdilution method; type: functional; conditions: Proteus mirabilis, 24 h; read-out: MIC; procedure, shortened: as §1
[5] = Cytotoxicity against Feline herpesvirus infected cat CRFK cells by trypan blue exclusion method; type: cell-based, Felis catus
Procedure, shortened: (§2)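 Uninfected confluent cultures were run in parallel with the infected cultures. Medium was replaced by 1 ml maintenance medium with serial compound concentrations; cell controls received no compound. Cultures were incubated at 37 °C. After 2 and 7 days, compound was withdrawn and viability was determined by trypan blue exclusion.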

[6] = system: Felid alphaherpesvirus 1; experiment: Antiviral activity against Feline herpesvirus infected in cat CRFK cells assessed as protection from virus-induced cytopathogenicity by MTT assay; type: functional, organism-based; conditions: Felid alphaherpesvirus 1, CRFK
[7] = (§3) Cytotoxicity against Herpes simplex virus 1 KOS infected HEL cells by trypan blue exclusion method; type: cell-based; conditions: human, HEL cells infected with herpes simplex virus 1 KOS; procedure, shortened: as §2
[8] = system: Feline coronavirus; experiment: Antiviral activity against Feline coronavirus infected in cat CRFK cells assessed as protection from virus-induced cytopathogenicity by MTT assay; type: functional, organism-based; conditions: Alphacoronavirus 1, CRFK
[9] = (§4) Cytotoxicity against Vaccinia virus infected HEL cells by trypan blue exclusion method; type: cell-based; conditions: human, HEL cells infected with vaccinia virus; procedure, shortened: as §2
[10] = Cytotoxicity against Feline coronavirus infected cat CRFK cells by trypan blue exclusion method; type: cell-based, Felis catus; procedure, shortened: as §2
[11] = (§5) Cytotoxicity against VSV infected HEL cells by trypan blue exclusion method; type: cell-based; conditions: human, HEL cells infected with VSV; procedure, shortened: as §2
[12] = system: Vesicular stomatitis virus; experiment: Antiviral activity against VSV infected in HEL cells assessed as protection from virus-induced cytopathogenicity after 1 to 2 days by MTT assay; type: functional, organism-based
[13] = (§6) Cytotoxicity against Herpes simplex virus 2 G infected HEL cells by trypan blue exclusion method; type: cell-based; conditions: human, HEL cells infected with herpes simplex virus 2 G; procedure, shortened: as §2
[14] = system: Punta Toro virus; experiment: Antiviral activity against Punta Toro virus infected in african green monkey Vero cells assessed as protection from virus-induced cytopathogenicity by MTT assay; type: functional, organism-based
[15] = system: HeLa; experiment: Cytotoxicity against Human coxsackievirus B4 infected human HeLa cells by trypan blue exclusion method; type: cell-based; conditions: hela; procedure, shortened: as §2
[16] = system: Influenza B virus; experiment: Antiviral activity against Influenza B virus infected in MDCK cells assessed as protection from virus-induced cytopathogenicity after 6 to 7 days by MTT assay; type: functional, organism-based
[17] = system: Vero; experiment: Cytotoxicity against PIV 3 infected african green monkey Vero cells by trypan blue exclusion method; type: cell-based; conditions: chlorocebus sabaeus, vero; procedure, shortened: as §2
[18] = system: Human alphaherpesvirus 2; experiment: Antiviral activity against Herpes simplex virus 2 G infected in HEL cells assessed as protection from virus-induced cytopathogenicity after 2 to 3 days by MTT assay; type: functional, organism-based; conditions: Human alphaherpesvirus 2, strain G
[19] = system: HEL; experiment: Cytotoxicity against acyclovir-sensitive Herpes simplex virus 1 KOS infected HEL cells by trypan blue exclusion method; type: cell-based; conditions: human; procedure, shortened: as §2
[20] = system: Influenza A virus; experiment: Antiviral activity against Influenza A virus H1N1 infected in MDCK cells assessed as protection from virus-induced cytopathogenicity after 6 to 7 days by MTT assay; type: functional, organism-based
[21] = system: HeLa; experiment: Cytotoxicity against VSV infected human HeLa cells by trypan blue exclusion method; type: cell-based; conditions: hela; procedure, shortened: as §2
[22] = system: HEL; experiment: as §3; type: cell-based; conditions: human, hel; procedure, shortened: as §2
[23] = Cytotoxicity against HIV1 3B-infected human MT4 cells by MTT assay; type: cell-based; conditions: MT4 cells infected with HIV-1 3B
Procedure, shortened: (§7)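 MT-4 cells (3 × 10^4 per well) were cultured in microdilution trays with various concentrations of compound, then incubated 5 days at 37 °C, and viable cell number was read by MTT.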

[24] = system: Vero; experiment: Cytotoxicity against Human coxsackievirus B4 infected african green monkey Vero cells by trypan blue exclusion method; type: cell-based; conditions: chlorocebus sabaeus, vero; procedure, shortened: as §2
[25] = system: Respiratory syncytial virus; experiment: Antiviral activity against Respiratory syncytial virus infected in human HeLa cells assessed as protection from virus-induced cytopathogenicity after 4 days by MTT assay; type: functional, organism-based; conditions: 96 h
[26] = system: MDCK; experiment: Cytotoxicity against Influenza A virus subtype H1N1 infected MDCK cells by trypan blue exclusion method; type: cell-based, Canis lupus familiaris; conditions: dog
[27] = system: MDCK; experiment: Cytotoxicity against Influenza A virus subtype H3N2 infected MDCK cells by trypan blue exclusion method; type: cell-based, Canis lupus familiaris; conditions: dog
[28] = system: MDCK; experiment: Cytotoxicity against Influenza B virus infected MDCK cells by trypan blue exclusion method; type: cell-based, Canis lupus familiaris; conditions: dog
[29] = system: Influenza A virus; experiment: Antiviral activity against Influenza A virus H3N2 infected in MDCK cells assessed as protection from virus-induced cytopathogenicity after 6 to 7 days by MTT assay; type: functional, organism-based
[30] = Cytotoxicity against HIV2 ROD infected human MT4 cells by MTT assay; type: cell-based; conditions: MT4 cells infected with HIV-2 ROD; procedure, shortened: as §7
[31] = system: HeLa; experiment: Cytotoxicity against Respiratory syncytial virus infected human HeLa cells by trypan blue exclusion method; type: cell-based; conditions: hela; procedure, shortened: as §2
[32] = system: HEL; experiment: as §4; type: cell-based; conditions: human, hel; procedure, shortened: as §2
[33] = system: HEL; experiment: as §5; type: cell-based; conditions: human, hel; procedure, shortened: as §2
[34] = system: Coxsackievirus B4; experiment: Antiviral activity against Human coxsackievirus B4 infected in african green monkey Vero cells assessed as protection from virus-induced cytopathogenicity after 2 days by MTT assay; type: functional, organism-based; conditions: Enterovirus B, 48 h
[35] = system: Human immunodeficiency virus 2; experiment: Antiviral activity against HIV2 ROD infected in human MT4 cells assessed as protection from virus-induced cytopathogenicity after 5 days by MTT assay; type: functional, organism-based; conditions: Human immunodeficiency virus 2, ISOLATE ROD, MT4, 120 h
Procedure, shortened: (§8)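 MT-4 cells at 3 × 10^4 per well were infected with HIV (IIIB or ROD) at 50% cell culture infective doses. Graded compound concentrations were added immediately after infection. Plates were incubated for 5 days at 37 °C and viable cells were counted by MTT.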

[36] = system: Human alphaherpesvirus 1; experiment: Antiviral activity against acyclovir-sensitive Herpes simplex virus 1 KOS infected in HEL cells assessed as protection from virus-induced cytopathogenicity after 2 to 3 days by MTT assay; type: functional, organism-based; conditions: Human alphaherpesvirus 1, KOS
[37] = system: Human respirovirus 3; experiment: Antiviral activity against PIV 3 infected in african green monkey Vero cells assessed as protection from virus-induced cytopathogenicity after 6 to 7 days by MTT assay; type: functional, organism-based; conditions: Human respirovirus 3, Vero
[38] = system: HEL; experiment: as §6; type: cell-based; conditions: human, hel; procedure, shortened: as §2
[39] = system: Mammalian orthoreovirus 1; experiment: Antiviral activity against Reovirus 1 infected in african green monkey Vero cells assessed as protection from virus-induced cytopathogenicity after 6 to 7 days by MTT assay; type: functional, organism-based; conditions: Mammalian orthoreovirus 1, Vero
[40] = system: Human immunodeficiency virus 1; experiment: Antiviral activity against HIV1 3B-infected in human MT4 cells assessed as protection from virus-induced cytopathogenicity after 5 days by MTT assay; type: functional, organism-based; conditions: Human immunodeficiency virus 1, 3B, MT4, 120 h; procedure, shortened: as §8
[41] = system: Sindbis virus; experiment: Antiviral activity against Sindbis virus infected in african green monkey Vero cells assessed as protection from virus-induced cytopathogenicity after 2 to 3 days by MTT assay; type: functional, organism-based
[42] = system: Human alphaherpesvirus 1; experiment: Antiviral activity against Herpes simplex virus 1 KOS infected in HEL cells assessed as protection from virus-induced cytopathogenicity after 2 to 3 days by MTT assay; type: functional, organism-based; conditions: Human alphaherpesvirus 1, KOS
[43] = system: Vero; experiment: Cytotoxicity against Sindbis virus infected african green monkey Vero cells by trypan blue exclusion method; type: cell-based; conditions: chlorocebus sabaeus, vero; procedure, shortened: as §2
[44] = system: Vero; experiment: Cytotoxicity against Reovirus 1 infected african green monkey Vero cells by trypan blue exclusion method; type: cell-based; conditions: chlorocebus sabaeus, vero; procedure, shortened: as §2
[45] = system: Coxsackievirus B4; experiment: Antiviral activity against Human coxsackievirus B4 infected in human HeLa cells assessed as protection from virus-induced cytopathogenicity after 2 days by MTT assay; type: functional, organism-based; conditions: Enterovirus B, 48 h
[46] = system: Vesicular stomatitis virus; experiment: Antiviral activity against VSV infected in human HeLa cells assessed as protection from virus-induced cytopathogenicity after 1 to 2 days by MTT assay; type: functional, organism-based
[47] = system: Vero; experiment: Cytotoxicity against Punta Toro virus infected african green monkey Vero cells by trypan blue exclusion method; type: cell-based; conditions: chlorocebus sabaeus, vero; procedure, shortened: as §2

CC1(C)S[C@@H]2[C@H](NC(=O)[C@H](N)c3ccccc3)C(=O)N2[C@H]1C(=O)O [AMPICILLIN TRIHYDRATE]
1.23 µM: MIC [3] | MIC [4]
0.6 µM: MIC [1]
> 2.47 µM: MIC [2]

Nc1nc2c(ncn2COC(CO)CO)c(=O)[nH]1 [GANCICLOVIR]
5.59: pEC50 [6]
> 100000 nM: CC50 ([5]; CRFK cells infected with feline herpesvirus) | CC50 [7] | CC50 [9] | CC50 ([10]; CRFK cells infected with feline coronavirus) | CC50 [11] | CC50 [13]
< 4.00: pEC50 [8] | pEC50 [12]

CCCCCCCCCCCCCCCC(=O)Oc1ccc(/C=C/C(=O)CC(=O)/C=C/c2ccc(OC(=O)CCCCCCCCCCCCCCC)c(OC)c2)cc1OC
0.53 µM: MIC [1] | MIC [3] | MIC [4]

COc1cc(/C=C/C(=O)C(CCOC(=O)CCC(NC(=O)c2ccc(NCc3cnc4nc(N)[nH]c(=O)c4n3)cc2)C(=O)O)C(=O)/C=C/c2ccc(O)c(OC)c2)ccc1O (stereo not given)
> 63 nM: CC50 [23]
< 7.96: pEC50 [14] | pEC50 [16] | pEC50 [18] | pEC50 [20] | pEC50 [6] | pEC50 [25] | pEC50 [8] | pEC50 [29] | pEC50 [34] | pEC50 [12] | pEC50 [36] | pEC50 [37] | pEC50 [39] | pEC50 [41] | pEC50 [42] | pEC50 [45] | pEC50 [46]
0.09 µM: MIC [4]
7.19: pIC50 [35]
7.20: pIC50 [40]
> 65 nM: CC50 [30]
> 11 nM: CC50 [15] | CC50 [17] | CC50 ([5]; crfk) | CC50 [19] | CC50 [21] | CC50 [22] | CC50 [24] | CC50 [26] | CC50 [27] | CC50 [28] | CC50 [31] | CC50 [32] | CC50 ([10]; crfk) | CC50 [33] | CC50 [38] | CC50 [43] | CC50 [44]

Nc1ncnc2c1ncn2C[C@H](O)CO [(S)-DHPA]
3.84: pEC50 [25] | pEC50 [46]
> 250000 nM: CC50 [15] | CC50 [17] | CC50 [47] | CC50 [21] | CC50 [24] | CC50 [31] | CC50 [43] | CC50 [44]
< 3.60: pEC50 [14] | pEC50 [34] | pEC50 [37] | pEC50 [39] | pEC50 [41]
